“And” between values parts separate entries of the source, which are not always exact repeats. Identical values can stand only once.

The text below walks through data of ChEMBL document CHEMBL1131472, “A1 adenosine receptor antagonists as ligands for positron emission tomography (PET) and single-photon emission tomography (SPET)” (J Med Chem, 1998).

For this assay, the target named is T1, Adenosine receptor A1 (Bos taurus, UniProt P28190).
T1 sequence (P28190 whole entry): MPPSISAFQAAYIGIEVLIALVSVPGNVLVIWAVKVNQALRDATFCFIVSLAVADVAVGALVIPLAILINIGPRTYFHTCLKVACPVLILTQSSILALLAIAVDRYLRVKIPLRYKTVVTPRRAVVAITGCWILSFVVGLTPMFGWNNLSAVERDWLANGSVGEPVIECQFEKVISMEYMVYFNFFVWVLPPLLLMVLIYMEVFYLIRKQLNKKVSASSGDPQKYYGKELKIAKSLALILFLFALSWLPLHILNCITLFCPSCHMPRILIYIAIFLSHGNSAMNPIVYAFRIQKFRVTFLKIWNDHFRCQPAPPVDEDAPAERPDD
Nature of the assay: Displacement of [3H]CPX from Adenosine A1 receptor of bovine brain cerebral cortex membranes. Type of assay: tissue-based. In a few lines: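 Competition binding at room temperature in 50 mM Tris·HCl, 0.02% CHAPS, pH 7.4. Mixture held 0.2 nM [3H]CPX, 25 µg bovine cerebral cortex membranes and 0.2 U/mL adenosine deaminase. Membranes were added to start binding, and incubation was stopped after 2 h by glass-fibre filtration. Bound radioactivity was counted by liquid scintillation. Nonspecific binding was defined with 10 µM (R)-PIA. Ki came from nonlinear curve fitting as the geometric mean (95% confidence limits) of 3-5 experiments in duplicate.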
In turn, `CCCn1c(=O)n(CC(C)F)c(=O)c2[nH]c(C3CCCC3)nc21` (stereo unspecified) yielded a Ki of 1.23 nM.
The compound `CCCn1c(=O)n(COCC)c(=O)c2[nH]c(C3CCCC3)nc21` came in with a Ki of 0.286 nM.
Next, `CCCn1c(=O)c2nc(C3CCCC3)[nH]c2n(C)c1=O`: 0.31 nM; `CCCn1c(=O)n(CCCF)c(=O)c2nc(C3CCCC3)[nH]c21`: 0.216 nM; `CCCn1c(=O)c2[nH]c(C3CCCC3)nc2n(CC(C)F)c1=O` (stereo unspecified): 0.094 nM.
Next, `CCCn1c(=O)c2nc(C3CCCC3)[nH]c2n(CCOC)c1=O`: 0.493 nM; `CCCn1c(=O)c2nc(C3CCCC3)[nH]c2n(CCCF)c1=O`: 0.183 nM; `CCCn1c(=O)[nH]c2nc(C3CCCC3)n(C)c2c1=O`: 149 nM.
The value for `CCCn1c(=O)c2nc(C3CCCC3)[nH]c2n(C/C=C/I)c1=O` was 0.237 nM.
Turning to `CCCn1c(=O)c2[nH]c(C3CCCC3)nc2n(CCC)c1=O` [1,3-DIPROPYL-8-CYCLOPENTYLXANTHINE [DPCPX]], the Ki is 0.155 nM and 0.17 nM.
`CCCn1c(=O)n(C)c(=O)c2[nH]c(C3CCCC3)nc21` came in with a Ki of 0.526 nM. In other words, the sub-nanomolar range.
